Calls of active or inactive are those of the source. The calls are words filed in the database; no cut-off is given here.
Key:
[1] = Cytotoxicity against human WHCO1 cells after 48 hrs by MTT assay; details: WHCO1, 48 h
[2] = tested on: NIH3T3; assay: Cytotoxicity against mouse NIH/3T3 cells after 96 hrs by MTT assay; type: cell-based; details: for Activity: mouse, nih3t3, 96 h; for IC50: Mus musculus, NIH3T3, 96 h
Outline: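 NIH3T3 fibroblasts kept in DMEM with 10% heat-inactivated FCS plus penicillin/streptomycin/amphotericin at 37 °C, 9% CO2. Seeded at 1000 cells/well overnight, then exposed to 0, 10, 100, 1 000 and 10 000 nM or vehicle (0.02% v/v) for 96 h.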

[3] = Ratio of cisplatin IC50 to compound IC50 for human WHCO1 cells after 48 hrs by MTT assay
[4] = tested on: WHCO1; assay: Induction of apoptosis in human WHCO1 cells assessed as increase in c-jun level after 6 to 24 hrs by MTT assay; type: functional, cell-based; details: in the assay text read “by Western blot analysis” for “by MTT assay”
Outline: (§1)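 Western blot of WHCO1 cells given varying concentrations for 6, 24 and 48 h, protein extracted at each time point. PARP cleavage to […] 85 kDa fragments taken as the apoptosis marker; c-Jun levels probed on the same blots.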

[5] = tested on: WHCO1; assay: Induction of apoptosis in human WHCO1 cells assessed as PARP cleavage at 5 to 10 uM after 6 to 48 hrs by MTT assay; type: functional, cell-based; details: in the assay text read “by Western blot analysis” for “by MTT assay”
Outline: as §1

[6] = tested on: WHCO1; assay: Induction of apoptosis in human WHCO1 cells assessed as PARP cleavage at 20 uM after 6 to 48 hrs by MTT assay; type: functional, cell-based; details: in the assay text read “by Western blot analysis” for “by MTT assay”
Outline: as §1

[7] = Ratio of cisplatin IC50 to compound IC50 for human WHCO1 cells after 24 hrs by MTT assay; type: functional
[8] = Cytotoxicity against human WHCO1 cells after 24 hrs by MTT assay; type: functional, cell-based; details: WHCO1, 24 h

| Compound | IC50 [1] | Ratio IC50 [3] | other results |
| --- | --- | --- | --- |
| C=CC(O)C1=CC(=O)c2ccccc2C1=O (stereo not given) | 4.3 µM | – | – |
| O=C1C=C(C(O)c2cccc(Cl)c2)C(=O)c2ccccc21 (stereo not given) | 7.3 µM | 2 | Activity [2]: Non-toxic |
| O=C1C=C(C(O)c2ccccc2)C(=O)c2ccccc21 (racemic) | 3.9 µM | 11 | Activity [2]: Non-toxic; Activity [4]: Dose-dependent effect; Activity [5]: inactive; Activity [6]: Active |
| O=C1C=C(C(O)c2ccoc2)C(=O)c2ccccc21 (stereo not given) | 10.9 µM | 2 | – |
| O=C1C=C(Cc2ccccc2)C(=O)c2ccccc21 | 21.6 µM | – | – |
| O=C1C=C(C(O)c2cccc(F)c2)C(=O)c2ccccc21 (stereo not given) | 5.5 µM | 2 | IC50 [2]: 82 µM |
| CC(C)=CC(O)C1=CC(=O)c2ccccc2C1=O (stereo not given) | 5.2 µM | – | – |
| CC1(C)CCC2=C(O1)C(=O)c1ccccc1C2=O [ALPHA-LAPACHONE] | 28.7 µM | – | – |
| O=C(C1=CC(=O)c2ccccc2C1=O)c1ccc(Cl)cc1 | 72.9 µM | – | – |
| CC1(C)CC2=C(O1)c1ccccc1C(=O)C2=O [NOR-BETA-LAPACHONE] | 2.4 µM | 7 | – |
| O=C1C=C(C(O)c2ccc(F)cc2)C(=O)c2ccccc21 (stereo not given) | 5.1 µM | 2 | IC50 [2]: 11.7 µM |
| O=C1C=C(C(O)c2ccc3ccccc3c2)C(=O)c2ccccc21 (stereo not given) | – | – | Ratio IC50 [7]: 2; IC50 [8]: 2.4 µM |
| O=C1C=C(c2ccccc2)C(=O)c2ccccc21 | 11.7 µM | 2 | – |
| O=C1C=C([C@H](O)c2ccccc2)C(=O)c2ccccc21 | 4.3 µM | – | Activity [4]: Dose-dependent effect; Activity [5]: inactive; Activity [6]: Active |
| O=C(C1=CC(=O)c2ccccc2C1=O)c1ccoc1 | 96.9 µM | – | – |
| O=C(CCc1ccccc1)C1=CC(=O)c2ccccc2C1=O | 83.7 µM | – | – |

| Compound | IC50 [1] | Ratio IC50 [3] | other results |
| --- | --- | --- | --- |
| O=C(C1=CC(=O)c2ccccc2C1=O)c1cccc(F)c1 | 94.8 µM | – | – |
| O=C(C1=CC(=O)c2ccccc2C1=O)c1ccc(F)cc1 | 74.9 µM | – | – |
| Cc1cc(Cl)ccc1C(=O)C1=CC(=O)c2ccccc2C1=O | 50.4 µM | – | – |
| CC(C)=CCC1=CC(=O)c2ccccc2C1=O [DEOXYLAPACHOL] | 15 µM | – | – |
| Cc1cc(Cl)ccc1C(O)C1=CC(=O)c2ccccc2C1=O (stereo not given) | 3.4 µM | 2 | IC50 [2]: 7.4 µM |
| O=C1C=C(C(O)CCc2ccccc2)C(=O)c2ccccc21 (stereo not given) | 4.8 µM | 2 | – |
| O=C(C1=CC(=O)c2ccccc2C1=O)c1cccc(Cl)c1 | 94.8 µM | – | – |
| O=C(C1=CC(=O)c2ccccc2C1=O)c1ccccc1 | 63.4 µM | – | – |
| O=C1C=C(C(O)c2ccc(Cl)cc2)C(=O)c2ccccc21 (stereo not given) | 3 µM | 2 | Activity [2]: Non-toxic |
| CC1(C)CCC2=C(O1)c1ccccc1C(=O)C2=O [LAPACHONE] | 1.6 µM | 10 | – |
| CC1(C)OC2=C(CC1O)C(=O)C(=O)c1ccccc12 (stereo not given) | 6.5 µM | 2 | – |
| O=C1C=C([C@@H](O)c2ccccc2)C(=O)c2ccccc21 | 3.8 µM | – | Activity [4]: Dose-dependent effect; Activity [5]: inactive; Activity [6]: Active |
| CC(C)=CCC1=C(O)C(=O)c2ccccc2C1=O [LAPACHOL] | 24.1 µM | – | – |
| CC(O)C1=CC(=O)c2ccccc2C1=O (stereo not given) | 6.4 µM | – | – |
| CC1(C)OC2=C(CC1Br)C(=O)C(=O)c1ccccc12 (stereo not given) | 1.8 µM | 9 | – |
